This is an account of results in ChEMBL document CHEMBL2321795, “Solubility-driven optimization of (pyridin-3-yl) benzoxazinyl-oxazolidinones leading to a promising antibacterial agent” (J Med Chem, 2013).

As usually defined, the MIC is the lowest concentration found to suppress growth. Low values mean greater potency, high ones weaker potency. The term IC50 denotes the midpoint of a concentration-inhibition curve. Low values mean higher potency, high ones lower potency. A word on the AUC: it is concentration integrated over time. One may read the Cmax as the maximum level reached in the sampled fluid or tissue. For orientation: Tmax means the time from dosing to the highest level. What is called clearance is a measure of how efficiently the substance is removed, as volume per time. Broadly, the bioavailability is dose-corrected exposure relative to a reference, in per cent. Low readings indicate little systemic uptake, high ones much systemic uptake.

≈ marks a conversion by molar mass, not a printed value.

For data set [1], the system named is Rattus norvegicus. Description: Oral bioavailability in Sprague-Dawley rat at 10 mg/kg. It counts as ADME, organism-based. As to conditions: in vivo. The essentials:
(§1)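 Rats were dosed orally or by intravenous injection. For prodrugs, all parameters were based on the active parent antibacterial detected in plasma, and each prodrug dose was also given as an equivalent parent dose. Parameters were Cmax, Tmax, elimination T1/2, AUC from the concentration–time curve, clearance and oral bioavailability F.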

Data set [2] concerns Streptococcus pneumoniae. As to the kind of experiment: Antibacterial activity against penicillin-resistant Streptococcus pneumoniae after 16 hrs by NCCLS agar dilution method. It counts as functional. The essentials: (§2)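 Agar dilution MIC. Stocks were 320 μg/mL in 50% aqueous DMSO, 2-fold serially diluted in sterile water, then diluted 10-fold into Mueller–Hinton agar to give 16–0.03125 μg/mL final. Organisms were grown in MH broth at 35 °C for 8 h and adjusted to 0.5 McFarland. They were spotted onto drug-containing plates with a multipoint inoculator and incubated at 35 °C for 16 h. Linezolid was the positive control.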

In data set [3] the test system is Staphylococcus aureus. As to the kind of experiment: Antibacterial activity against methicillin-resistant Staphylococcus aureus after 16 hrs by NCCLS agar dilution method. It counts as functional. The essentials: as §2
(In general: Agar dilution tests growth on a series of plates holding different concentrations.)

Data set [4] relates to Staphylococcus epidermidis. Description: Antibacterial activity against linezolid-resistant Staphylococcus epidermidis after 16 hrs by NCCLS agar dilution method. In kind it is functional. In outline:
as §2

The target of data set [5] is Voltage-gated inwardly rectifying potassium channel KCNH2 (Homo sapiens, UniProt Q12809).
Sequence of Voltage-gated inwardly rectifying potassium channel KCNH2 (Q12809 whole entry): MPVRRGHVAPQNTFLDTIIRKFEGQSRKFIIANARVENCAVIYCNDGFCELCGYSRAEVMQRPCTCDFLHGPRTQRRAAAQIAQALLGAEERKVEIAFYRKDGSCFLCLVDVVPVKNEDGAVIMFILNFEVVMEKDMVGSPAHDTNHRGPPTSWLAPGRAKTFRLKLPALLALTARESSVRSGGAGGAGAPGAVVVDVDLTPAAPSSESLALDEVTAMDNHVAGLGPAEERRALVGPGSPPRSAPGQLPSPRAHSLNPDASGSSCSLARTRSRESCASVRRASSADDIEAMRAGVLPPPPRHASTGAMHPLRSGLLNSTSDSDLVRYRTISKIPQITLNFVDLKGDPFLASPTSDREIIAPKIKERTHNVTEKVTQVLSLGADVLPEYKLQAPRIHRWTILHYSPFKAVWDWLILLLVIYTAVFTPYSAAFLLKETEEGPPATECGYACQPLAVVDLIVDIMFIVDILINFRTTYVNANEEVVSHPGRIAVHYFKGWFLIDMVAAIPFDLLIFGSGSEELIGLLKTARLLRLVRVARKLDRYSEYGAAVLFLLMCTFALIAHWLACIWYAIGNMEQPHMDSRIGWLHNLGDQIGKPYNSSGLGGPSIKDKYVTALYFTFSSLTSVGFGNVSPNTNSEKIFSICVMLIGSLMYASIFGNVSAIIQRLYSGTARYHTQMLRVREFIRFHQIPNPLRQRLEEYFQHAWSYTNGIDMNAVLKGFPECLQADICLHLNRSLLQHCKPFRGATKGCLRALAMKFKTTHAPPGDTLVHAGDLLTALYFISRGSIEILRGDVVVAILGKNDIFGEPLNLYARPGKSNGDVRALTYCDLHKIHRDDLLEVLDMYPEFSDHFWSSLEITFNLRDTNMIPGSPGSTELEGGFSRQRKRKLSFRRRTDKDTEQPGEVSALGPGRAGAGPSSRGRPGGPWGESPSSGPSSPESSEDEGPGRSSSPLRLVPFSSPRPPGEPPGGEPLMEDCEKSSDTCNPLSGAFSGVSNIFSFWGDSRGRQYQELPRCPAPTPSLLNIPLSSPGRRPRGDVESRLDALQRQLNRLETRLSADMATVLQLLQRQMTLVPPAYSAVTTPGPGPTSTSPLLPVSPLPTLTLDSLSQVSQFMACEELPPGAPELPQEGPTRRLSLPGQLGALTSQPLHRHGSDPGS
The nature of data set [6]: Elimination half life in Sprague-Dawley rat at 5.6 mg/kg, iv by LC-MS analysis. In kind it is ADME, organism-based. Details: dose 5.6 mg/kg, route intravenous. As to conditions: in vivo, read-out: beta t1/2 (converted). In outline:
as §1

The test system of data set [7] is Enterococcus faecalis. As to the kind of experiment: Antibacterial activity against linezolid-resistant Enterococcus faecalis after 16 hrs by NCCLS agar dilution method. It counts as functional. In outline:
as §2

Data set [8] relates to Enterococcus faecalis. As to the kind of experiment: Antibacterial activity against Enterococcus faecalis after 16 hrs by NCCLS agar dilution method. In kind it is functional. In outline:
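Agar dilution MIC per NCCLS, 6 E. faecalis strains. Stock was 320 μg/mL in 50% water/DMSO, serially 2-fold diluted in sterile water, then 10-fold into Mueller–Hinton agar to give 16–0.03125 μg/mL final. Inocula came from MH broth cultures grown 8 h at 35 °C, adjusted to 0.5 McFarland and spotted by multipoint inoculator. Plates were read after 16 h at 35 °C.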

The subject of data set [9] is Rattus norvegicus. As to the kind of experiment: AUC in Sprague-Dawley rat at 10 mg/kg, po by LC-MS analysis. In kind it is ADME, organism-based, Plasma. Details: dose 10 mg/kg, route oral. As to conditions: in vivo. In outline:
as §1

In data set [10] the test system is Staphylococcus aureus. Description: Antibacterial activity against linezolid-resistant Staphylococcus aureus after 16 hrs by NCCLS agar dilution method. In kind it is functional. The essentials: as §2
Data set [11] concerns Enterococcus faecium. As to the kind of experiment: Antibacterial activity against linezolid-resistant Enterococcus faecium after 16 hrs by NCCLS agar dilution method. In kind it is functional. In outline: as §2
Data set [12] in a line: Cmax in Sprague-Dawley rat at 10 mg/kg, po by LC-MS analysis. It counts as ADME, organism-based. As to conditions: in vivo. Details: dose 10 mg/kg, route oral. In outline: as §1
Data set [13] concerns Staphylococcus epidermidis. Description: Antibacterial activity against methicillin-resistant Staphylococcus epidermidis after 16 hrs by NCCLS agar dilution method. In kind it is functional. In outline: as §2
Data set [14] relates to Rattus norvegicus. Description: AUC in Sprague-Dawley rat at 5.6 mg/kg, iv by LC-MS analysis. In kind it is ADME, organism-based, Plasma. Details: dose 5.6 mg/kg, route intravenous. As to conditions: in vivo. In outline:
as §1

Data set [15] has as its system Staphylococcus epidermidis. As to the kind of experiment: Antibacterial activity against methicillin-sensitive Staphylococcus epidermidis after 16 hrs by NCCLS agar dilution method. It counts as functional. In outline: as §2
Data set [16] can be described thus: Tmax in Sprague-Dawley rat at 10 mg/kg, po by LC-MS analysis. As to conditions: in vivo. In kind it is ADME, organism-based. Details: dose 10 mg/kg, route oral. The essentials: as §1
Data set [17] is described as follows: Elimination half life in Sprague-Dawley rat at 10 mg/kg, po by LC-MS analysis. As to conditions: in vivo, read-out: beta t1/2 (converted). On the set-up: dose 10 mg/kg, route oral. It counts as ADME, organism-based. In outline: as §1
In data set [18] the test system is Staphylococcus aureus. Description: Antibacterial activity against Staphylococcus aureus ATCC 29213 after 16 hrs by NCCLS agar dilution method. It counts as functional. As to conditions: ATCC 29213, 16 h. The essentials:
as §2

In data set [19] the test system is Staphylococcus aureus. As to the kind of experiment: Antibacterial activity against methicillin-sensitive Staphylococcus aureus after 16 hrs by NCCLS agar dilution method. It counts as functional. In outline: as §2
Data set [20] is described as follows: Tmax in Sprague-Dawley rat at 15 mg/kg, po by LC-MS analysis. In kind it is ADME, organism-based. Details: dose 15 mg/kg, route oral. As to conditions: in vivo. The essentials: as §1
Data set [21] can be described thus: Elimination half life in Sprague-Dawley rat at 5 mg/kg, iv by LC-MS analysis. As to conditions: in vivo, read-out: beta t1/2 (converted). Details: dose 5 mg/kg, route intravenous. It counts as ADME, organism-based. The essentials:
(§3)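 Rats received the compound by intravenous injection, with oral dosing run in parallel. Clearance (CLz) is reported in L/h/kg. Elimination half-life (T1/2) is reported in h and was taken from the plasma concentration–time profile.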

For data set [22], the system named is Staphylococcus epidermidis. As to the kind of experiment: Ratio of linezolid MIC to compound MIC for linezolid-resistant Staphylococcus epidermidis. It counts as functional. The essentials:
(§4)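 Agar dilution per NCCLS, with linezolid tested alongside as control. Compounds were diluted 2-fold in sterile water, then 10-fold into Mueller–Hinton agar (final 16–0.03125 μg/mL). Strains (E. faecalis 3, E. faecium 3, S. aureus 3, S. epidermidis 1) were grown in MH broth at 35 °C for 8 h, adjusted to 0.5 McFarland, multipoint-inoculated, and incubated at 35 °C for 16 h. The ratio is linezolid MIC over compound MIC.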

The nature of data set [23]: Cmax in Sprague-Dawley rat at 15 mg/kg, po by LC-MS analysis. It counts as ADME, organism-based. On the set-up: dose 15 mg/kg, route oral. As to conditions: in vivo. The essentials: as §1
A short description of data set [24]: Clearance in Sprague-Dawley rat at 5 mg/kg, iv by LC-MS analysis. In kind it is ADME, organism-based. As to conditions: in vivo. On the set-up: dose 5 mg/kg, route intravenous. The essentials: as §3
Data set [25] is described as follows: AUC in Sprague-Dawley rat at 15 mg/kg, po by LC-MS analysis. In kind it is ADME, organism-based. On the set-up: dose 15 mg/kg, route oral. As to conditions: plasma. The essentials: (§5)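 Rats dosed orally or by intravenous injection. AUC is the area under the plasma concentration–time curve. For the prodrug entries, all PK values were based on the amount of the active parent antibacterial detected, not the administered prodrug.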

The nature of data set [26]: Oral bioavailability in Sprague-Dawley rat at 15 mg/kg. It counts as ADME, organism-based. As to conditions: in vivo. The essentials:
as §1

A short description of data set [27]: Elimination half life in Sprague-Dawley rat at 15 mg/kg, po by LC-MS analysis. It counts as ADME, organism-based. Details: dose 15 mg/kg, route oral. As to conditions: in vivo, read-out: beta t1/2 (converted). In outline: as §1
Data set [28] can be described thus: AUC in Sprague-Dawley rat at 5 mg/kg, iv by LC-MS analysis. In kind it is ADME, organism-based. Details: dose 5 mg/kg, route intravenous. As to conditions: plasma. In outline:
as §5

Data set [29] deals with Enterococcus faecalis. As to the kind of experiment: Ratio of linezolid MIC to compound MIC for linezolid-resistant Enterococcus faecalis. In kind it is functional. In outline: as §4
Data set [30] deals with Enterococcus faecium. As to the kind of experiment: Ratio of linezolid MIC to compound MIC for linezolid-resistant Enterococcus faecium. It counts as functional. The essentials:
as §4

Data set [31] concerns Staphylococcus aureus. Description: Ratio of linezolid MIC to compound MIC for linezolid-resistant Staphylococcus aureus. It counts as functional. In outline:
as §4

`O=C1OC(CO)CN1c1ccc(-c2ccc3c(c2)OC[C@H]2[C@H](CO)OC(=O)N32)cn1` (stereo partly drawn): the F in data set [1] is given as 27.5%. Further, the MIC in data set [2] worked out at 0.5 µg/mL (≈ 1.21 µM); in data set [3] it was 0.5 µg/mL (≈ 1.21 µM); in data set [4], 4 µg/mL (≈ 9.68 µM); in data set [7], 4 µg/mL (≈ 9.68 µM); in data set [8] it was 0.5 µg/mL (≈ 1.21 µM); in data set [10], 8 µg/mL (≈ 19.4 µM). For the same molecule, the MIC worked out at 4 µg/mL (≈ 9.68 µM) in data set [11]; 0.5 µg/mL (≈ 1.21 µM) in [13]; 0.25 µg/mL (≈ 0.605 µM) in [15]; 0.5 µg/mL (≈ 1.21 µM) in data set [18]; 0.5 µg/mL (≈ 1.21 µM) in data set [19]. The molecule further showed an IC50 in data set [5] above 40 µM. The half-life in [6] is 1.08 h; in data set [17], 2.25 h. Besides, the AUC worked out at 1491 ng·h/mL in data set [9] and 2800 ng·h/mL in [14]. In addition, in data set [12], the Cmax turned out to be 332 ng/mL. Moreover, the time to peak (Tmax) in data set [16] came to 0.38 h.
For the molecule `CN1C[C@@H](c2ccc(-c3ccc4c(c3)OC[C@H]3[C@H](CO)OC(=O)N43)cn2)OC1=O`, the Tmax in data set [20] was 1 h. The half-life in data set [21] is 2.51 h; in data set [27] it was 1.93 h. In addition, the Ratio in [22], in [29], in data set [30] and in data set [31] was 4 throughout. Also, the highest concentration (Cmax) in data set [23] came to 809 ng/mL. In addition, the MIC in data set [2] came out at 0.5 µg/mL (≈ 1.26 µM); in [3], 0.5 µg/mL (≈ 1.26 µM); in data set [4], 2 µg/mL (≈ 5.03 µM); in data set [7], 2 µg/mL (≈ 5.03 µM); in [8] it was 1 µg/mL (≈ 2.52 µM); in data set [10] it was 4 µg/mL (≈ 10.1 µM). Moreover, the minimal inhibitory concentration (MIC) was 2 µg/mL (≈ 5.03 µM) in data set [11]; 0.25 µg/mL (≈ 0.629 µM) in data set [13]; 0.25 µg/mL (≈ 0.629 µM) in data set [15]; 0.5 µg/mL (≈ 1.26 µM) in [18]; 0.5 µg/mL (≈ 1.26 µM) in data set [19]. The same molecule gave a clearance in data set [24] of 53.7 mL/min/kg. For the same molecule, the AUC amounted to 2170 ng·h/mL in data set [25] and 1560 ng·h/mL in data set [28]. Also, in data set [5], the IC50 was above 40 µM. In [26], this molecule returned a bioavailability of 44.8%.
